Assay results reported in ChEMBL document CHEMBL2203123, “Synthesis and biological evaluation of some hydrazone derivatives as new anticandidal and anticancer agents” (Eur J Med Chem, 2012).
Converted amounts (≈) assume the structure as drawn.

What was measured:
Salmonella typhimurium [1] = experiment: Genotoxicity against Salmonella typhimurium TA100 assessed as fold increase in revertants at 0.3125 mg/ml after 90 mins by Ames MPF test in absence of S9 fraction relative to baseline; assay type: toxicity, organism-based; conditions: salmonella enterica subsp. enterica serovar typhimurium, 1.5 h
Procedure, shortened: (§1)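 Ames MPF fluctuation test, TA98 and TA100: overnight cultures reincubated 90 min, then exposed 90 min at 37 °C to compounds at 0.156-5 mg/mL (in DMSO) with or without 4.5% v/v S9; indicator medium added, 48 wells per sample scored yellow after 48 h, triplicate. Fold over baseline = mean positive wells / (mean of DMSO control + 1 SD).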

Salmonella typhimurium [2] = experiment: Genotoxicity against Salmonella typhimurium TA100 assessed as fold increase in revertants at 1.25 mg/ml after 90 mins by Ames MPF test in presence of S9 fraction relative to baseline; assay type: toxicity, organism-based; conditions: salmonella enterica subsp. enterica serovar typhimurium, s9, 1.5 h; procedure, shortened: as §1
Salmonella typhimurium [3] = experiment: Genotoxicity against Salmonella typhimurium TA100 assessed as fold increase in revertants at 0.3125 mg/ml after 90 mins by Ames MPF test in presence of S9 fraction relative to baseline; assay type: toxicity, organism-based; conditions: salmonella enterica subsp. enterica serovar typhimurium, s9, 1.5 h; procedure, shortened: as §1
Salmonella typhimurium [4] = experiment: Genotoxicity against Salmonella typhimurium TA98 assessed as fold increase in revertants at 2.5 mg/ml after 90 mins by Ames MPF test in absence of S9 fraction relative to baseline; assay type: toxicity, organism-based; conditions: salmonella enterica subsp. enterica serovar typhimurium, 1.5 h; procedure, shortened: as §1
Pichia kudriavzevii = experiment: Antifungal activity against Candida krusei NRRL Y-7179 after 24 hrs by microdilution susceptibility assay; assay type: functional; conditions: NRRL Y-7179, 24 h
Procedure, shortened: (§2)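 Broth microdilution in Mueller Hinton Broth, compounds from DMSO stocks diluted serially; inocula standardized to 10^6 CFU/mL (McFarland 0.5) from overnight MHB cultures. Plates held 37 °C for 24 h; MIC taken as first well without turbidity, aided by 1% tetrazolium violet added for 3 h at 37 °C. Ketoconazole reference.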

Salmonella typhimurium [5] = experiment: Genotoxicity against Salmonella typhimurium TA1535/pSK1002 assessed as growth factor ratio at 2.5 mg/ml by umuC assay in absence of S9 fraction; assay type: toxicity, organism-based; conditions: salmonella enterica subsp. enterica serovar typhimurium
Procedure, shortened: (§3)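 umuC Easy CS: TA1535/pSK1002 grown overnight in ampicillin TG medium at 37 °C, then exposed 2 h at 37 °C to compounds at 5, 2.5, 1.25, 0.63 mg/mL with or without S9. Diluted into fresh medium for 2 h growth (OD600), then β-galactosidase with ONPG 30 min at 28 °C, OD420. Positive controls 2-aminoanthracene (+S9), […] (−S9).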

Salmonella typhimurium [6] = experiment: Genotoxicity against Salmonella typhimurium TA98 assessed as fold increase in revertants at 0.3125 mg/ml after 90 mins by Ames MPF test in presence of S9 fraction relative to baseline; assay type: toxicity, organism-based; conditions: salmonella enterica subsp. enterica serovar typhimurium, s9, 1.5 h; procedure, shortened: as §1
Salmonella typhimurium [7] = experiment: Genotoxicity against Salmonella typhimurium TA98 assessed as fold increase in revertants at 0.625 mg/ml after 90 mins by Ames MPF test in absence of S9 fraction relative to baseline; assay type: toxicity, organism-based; conditions: salmonella enterica subsp. enterica serovar typhimurium, 1.5 h; procedure, shortened: as §1
Salmonella typhimurium [8] = experiment: Genotoxicity against Salmonella typhimurium TA1535/pSK1002 assessed as growth factor ratio at 1.25 mg/ml by umuC assay in absence of S9 fraction; assay type: toxicity, organism-based; conditions: salmonella enterica subsp. enterica serovar typhimurium; procedure, shortened: as §3
Salmonella typhimurium [9] = experiment: Genotoxicity against Salmonella typhimurium TA1535/pSK1002 assessed as growth factor ratio at 1.25 mg/ml by umuC assay in presence of S9 fraction; assay type: toxicity, organism-based; conditions: salmonella enterica subsp. enterica serovar typhimurium; procedure, shortened: as §3
Salmonella typhimurium [10] = experiment: Genotoxicity against Salmonella typhimurium TA98 assessed as fold increase in revertants at 2.5 mg/ml after 90 mins by Ames MPF test in presence of S9 fraction relative to baseline; assay type: toxicity, organism-based; conditions: salmonella enterica subsp. enterica serovar typhimurium, s9, 1.5 h; procedure, shortened: as §1
Cyberlindnera jadinii = experiment: Antifungal activity against Candida utilis NRRL Y-900 after 24 hrs by microdilution susceptibility assay; assay type: functional; conditions: Williopsis jadinii, NRRL Y-900, 24 h; procedure, shortened: as §2
Salmonella typhimurium [11] = experiment: Genotoxicity against Salmonella typhimurium TA1535/pSK1002 assessed as growth factor ratio at 5 mg/ml by umuC assay in absence of S9 fraction; assay type: toxicity, organism-based; conditions: salmonella enterica subsp. enterica serovar typhimurium; procedure, shortened: as §3
Salmonella typhimurium [12] = experiment: Genotoxicity against Salmonella typhimurium TA100 assessed as fold increase in revertants at 0.156 mg/ml after 90 mins by Ames MPF test in absence of S9 fraction relative to baseline; assay type: toxicity, organism-based; conditions: salmonella enterica subsp. enterica serovar typhimurium, 1.5 h; procedure, shortened: as §1
Nakaseomyces glabratus = experiment: Antifungal activity against Candida glabrata Osmangazi University clinical isolate after 24 hrs by microdilution susceptibility assay; assay type: functional; procedure, shortened: as §2
Salmonella typhimurium [13] = experiment: Genotoxicity against Salmonella typhimurium TA1535/pSK1002 assessed as growth factor ratio at 0.63 mg/ml by umuC assay in absence of S9 fraction; assay type: toxicity, organism-based; conditions: salmonella enterica subsp. enterica serovar typhimurium; procedure, shortened: as §3
Candida albicans = experiment: Antifungal activity against Candida albicans ATCC 90028 after 24 hrs by microdilution susceptibility assay; assay type: functional; conditions: ATCC 90028, 24 h; procedure, shortened: as §2
Salmonella typhimurium [14] = experiment: Genotoxicity against Salmonella typhimurium TA1535/pSK1002 assessed as induction ratio at 2.5 mg/ml by umuC assay in presence of S9 fraction; assay type: toxicity, organism-based; conditions: salmonella enterica subsp. enterica serovar typhimurium; procedure, shortened: as §3
Salmonella typhimurium [15] = experiment: Genotoxicity against Salmonella typhimurium TA100 assessed as fold increase in revertants at 5 mg/ml after 90 mins by Ames MPF test in absence of S9 fraction relative to baseline; assay type: toxicity, organism-based; conditions: salmonella enterica subsp. enterica serovar typhimurium, 1.5 h; procedure, shortened: as §1
Salmonella typhimurium [16] = experiment: Genotoxicity against Salmonella typhimurium TA1535/pSK1002 assessed as growth factor ratio at 5 mg/ml by umuC assay in presence of S9 fraction; assay type: toxicity, organism-based; conditions: salmonella enterica subsp. enterica serovar typhimurium; procedure, shortened: as §3
Salmonella typhimurium [17] = experiment: Genotoxicity against Salmonella typhimurium TA98 assessed as fold increase in revertants at 5 mg/ml after 90 mins by Ames MPF test in presence of S9 fraction relative to baseline; assay type: toxicity, organism-based; conditions: salmonella enterica subsp. enterica serovar typhimurium, s9, 1.5 h; procedure, shortened: as §1
Salmonella typhimurium [18] = experiment: Genotoxicity against Salmonella typhimurium TA98 assessed as fold increase in revertants at 0.156 mg/ml after 90 mins by Ames MPF test in absence of S9 fraction relative to baseline; assay type: toxicity, organism-based; conditions: salmonella enterica subsp. enterica serovar typhimurium, 1.5 h; procedure, shortened: as §1
Salmonella typhimurium [19] = experiment: Genotoxicity against Salmonella typhimurium TA1535/pSK1002 assessed as growth factor ratio at 2.5 mg/ml by umuC assay in presence of S9 fraction; assay type: toxicity, organism-based; conditions: salmonella enterica subsp. enterica serovar typhimurium; procedure, shortened: as §3
Salmonella typhimurium [20] = experiment: Genotoxicity against Salmonella typhimurium TA98 assessed as fold increase in revertants at 5 mg/ml after 90 mins by Ames MPF test in absence of S9 fraction relative to baseline; assay type: toxicity, organism-based; conditions: salmonella enterica subsp. enterica serovar typhimurium, 1.5 h; procedure, shortened: as §1
[21] = Genotoxicity against Salmonella typhimurium TA1535/pSK1002 assessed as induction ratio at 1.25 mg/ml by umuC assay in absence of S9 fraction; assay type: toxicity, organism-based; conditions: salmonella enterica subsp. enterica serovar typhimurium, Salmonella typhimurium TA1535/pSK1002 without S9 fraction; procedure, shortened: as §3
[22] = Genotoxicity against Salmonella typhimurium TA1535/pSK1002 assessed as induction ratio at 2.5 mg/ml by umuC assay in absence of S9 fraction; assay type: toxicity, organism-based; conditions: salmonella enterica subsp. enterica serovar typhimurium, Salmonella typhimurium TA1535/pSK1002 without S9 fraction; procedure, shortened: as §3
Salmonella typhimurium [23] = experiment: Genotoxicity against Salmonella typhimurium TA98 assessed as fold increase in revertants at 0.3125 mg/ml after 90 mins by Ames MPF test in absence of S9 fraction relative to baseline; assay type: toxicity, organism-based; conditions: salmonella enterica subsp. enterica serovar typhimurium, 1.5 h; procedure, shortened: as §1
[24] = Genotoxicity against Salmonella typhimurium TA1535/pSK1002 assessed as induction ratio at 5 mg/ml by umuC assay in absence of S9 fraction; assay type: toxicity, organism-based; conditions: salmonella enterica subsp. enterica serovar typhimurium, Salmonella typhimurium TA1535/pSK1002 without S9 fraction; procedure, shortened: as §3
Candida parapsilosis = experiment: Antifungal activity against Candida parapsilosis NRRL Y-12696 after 24 hrs by microdilution susceptibility assay; assay type: functional; conditions: Lodderomyces parapsilosis, NRRL Y-12696, 24 h; procedure, shortened: as §2
Salmonella typhimurium [25] = experiment: Genotoxicity against Salmonella typhimurium TA98 assessed as fold increase in revertants at 1.25 mg/ml after 90 mins by Ames MPF test in presence of S9 fraction relative to baseline; assay type: toxicity, organism-based; conditions: salmonella enterica subsp. enterica serovar typhimurium, s9, 1.5 h; procedure, shortened: as §1

Row | MIC (Pichia kudriavzevii) | MIC (Cyberlindnera jadinii) | MIC (Nakaseomyces glabratus) | MIC (Candida albicans) | Compound | fold change (FC) (Salmonella typhimurium [1]) | fold change (FC) (Salmonella typhimurium [2]) | fold change (FC) (Salmonella typhimurium [3]) | fold change (FC) (Salmonella typhimurium [4]) | Ratio (Salmonella typhimurium [5]) | fold change (FC) (Salmonella typhimurium [6]) | fold change (FC) (Salmonella typhimurium [7]) | Ratio (Salmonella typhimurium [8]) | Ratio (Salmonella typhimurium [9]) | fold change (FC) (Salmonella typhimurium [10]) | Ratio (Salmonella typhimurium [11]) | fold change (FC) (Salmonella typhimurium [12]) | Ratio (Salmonella typhimurium [13]) | Ratio (Salmonella typhimurium [14]) | fold change (FC) (Salmonella typhimurium [15]) | Ratio (Salmonella typhimurium [16]) | further results
1 | 500 µg/mL (≈ 1700 µM) | 125 µg/mL (≈ 425 µM) | 250 µg/mL (≈ 849 µM) | 500 µg/mL (≈ 1700 µM) | Cn1nnnc1SCC(=O)N/N=C/c1ccccc1F | 0.06 | 0.88 | 0.51 | 0.95 | 1.559 | 0.71 | 0.64 | 1.084 | 1.163 | 1.57 | 3.877 | 0.23 | 1.045 | 0.352 | 0.17 | 2.579 | fold change (FC) (Salmonella typhimurium [17]): 1.14; fold change (FC) (Salmonella typhimurium [18]): 0.64; Ratio (Salmonella typhimurium [19]): 1.699; fold change (FC) (Salmonella typhimurium [20]): 1.59; fold induction at 1.25 mg/ml [21]: 1.02; fold induction at 2.5 mg/ml [22]: 0.779; fold change (FC) (Salmonella typhimurium [23]): 1.59; fold induction at 5 mg/ml [24]: 0.321; MIC (Candida parapsilosis): 1000 µg/mL (≈ 3400 µM); fold change (FC) (Salmonella typhimurium [25]): 1.28
2 | 500 µg/mL (≈ 1710 µM) | 500 µg/mL (≈ 1710 µM) | 1000 µg/mL (≈ 3420 µM) | 1000 µg/mL (≈ 3420 µM) | Cn1nnnc1SCC(=O)N/N=C/c1ccc(O)cc1 | 0.41 | 0.59 | 0.63 | 0.13 | 1.397 | 0.53 | 0.13 | 1.098 | 1.277 | 0.53 | 2.049 | 0.66 | 1.009 | 0.657 | 0 | 2.139 | fold change (FC) (Salmonella typhimurium [17]): 0.63; fold change (FC) (Salmonella typhimurium [18]): 0.52; Ratio (Salmonella typhimurium [19]): 1.663; fold change (FC) (Salmonella typhimurium [20]): 0.26; fold induction at 1.25 mg/ml [21]: 0.99; fold induction at 2.5 mg/ml [22]: 0.979; fold change (FC) (Salmonella typhimurium [23]): 0.13; fold induction at 5 mg/ml [24]: 0.661; MIC (Candida parapsilosis): 1000 µg/mL (≈ 3420 µM); fold change (FC) (Salmonella typhimurium [25]): 0.63
